# Bioassay records from PubChem BioAssay.
# Shown are actives, neighbours in structure and some others; about 1.4% of the full set was active somewhere.
# core dimer inh – inhibitors of HCV core protein dimerization, primary screen, biochemical, TR-FRET, high-throughput. TR-FRET GST/Flag-core106 dimerization, 1536-well. inhibition, % at 5 µM. hit rate 0.33% among 300,000;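 active = inhibition above the mean of all tested compounds plus 3 SD, set per screening campaign, cut at about 45% in these data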
#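 Material: GST/Flag-tagged HCV core106 proteins. Incubation: 4 h, 22.5 °C incubation. Read-out basis: inhibition (%) from 671 over 617 nm ratio. Measured by: TR-FRET, excitation 340 nm, emission 617 and 671 nm.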
# ZTA counter – blocks Epstein-Barr virus ZTA, an EBNA-1 counter-screen; ZTA-DNA binding, fluorescence polarization; inhibition, % at 11 µM; P03206; hit rate 0.15% among 320,000; in the data active = inhibition above about 33%
# Target sequence (P03206 whole entry, looked up): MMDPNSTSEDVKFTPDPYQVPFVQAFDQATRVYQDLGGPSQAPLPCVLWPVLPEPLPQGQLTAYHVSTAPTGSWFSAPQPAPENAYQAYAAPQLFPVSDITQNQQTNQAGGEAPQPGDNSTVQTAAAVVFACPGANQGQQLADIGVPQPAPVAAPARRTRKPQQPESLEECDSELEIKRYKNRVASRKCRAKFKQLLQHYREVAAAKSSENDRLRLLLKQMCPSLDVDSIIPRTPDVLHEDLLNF
# EBNA-1 inhibitor – EBNA-1 DNA-binding inhibitors, primary screen, biochemical, fluorescence polarization. inhibition, % at 14.8 µM. hit rate 0.34% among 300,000. AID 1950, 2009; in the data active = inhibition above about 28%
# HCV NS3 hel inh – inhibitors of HCV NS3 helicase, primary screen, biochemical, Cy5 molecular beacon fluorescence. Hepatitis C virus NS3 helicase. NS3 helicase DNA unwinding. inhibition, % at 10.9 µM. hit rate 0.56% among 290,000. AID 1800, 2009;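 active = inhibition above the mean of all tested compounds plus 3 SD, set per campaign, cut at about 35% in these data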;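 also: 0% = DMSO wells and 100% = thioflavine S control wells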
#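 Compound dosing – single dose, 10.9 µM nominal final, DMSO 0.8% final · System – NS3 helicase fragment of HCV · Buffer or medium – MOPS pH 6.5, MgCl2, DTT, Tween20, BSA · Signal – Cy5 beacon fluorescence read at start and 1 h · Also added – annealed dual-labelled DNA beacon duplex, ATP-started · Schedule – 1 h at 25 °C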
# UBC9 SUMO inh – inhibitors of in vitro SUMOylation cascade, primary screen, biochemical, HTRF, uHTS; HTRF SUMOylation assay, SAE1/SAE2 + UBC9; inhibition, % at 35 µM; hit rate 0.36% among 290,000; in the data active = inhibition above about 50%, passing the limit was not always enough; inconclusive = no clear call, values can overlap the other calls
# Target sequence (P63279 whole entry, looked up): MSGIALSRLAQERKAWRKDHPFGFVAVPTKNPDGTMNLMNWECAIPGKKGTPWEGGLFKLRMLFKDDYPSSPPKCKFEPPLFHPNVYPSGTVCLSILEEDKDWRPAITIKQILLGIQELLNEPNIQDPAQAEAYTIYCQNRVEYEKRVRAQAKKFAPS
# NS3 helicase cf – HCV NS3 helicase inhibitors, retest, confirmation, biochemical, Cy5 molecular beacon fluorescence, triplicate. NS3 helicase DNA unwinding. hit rate 31% among 1,600. inhibition, % at 10.9 µM. AID 1943, 2009. shares compounds with HCV NS3 hel inh;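 active = inhibition above the mean of all tested compounds plus 3 SD, cutoff set per campaign, cut at about 36% in these data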
# FID counter trip – compounds displacing fluorescent DNA intercalator, artefact control for HCV NS3 helicase inhibitor project, biochemical, FID fluorescence, triplicate; inhibition, % at 7.9 µM; shares compounds with HCV NS3 hel inh; hit rate 4% among 1,600; AID 1945, 2009; DNA fluorescent intercalator displacement; in the data active = inhibition above about 37%;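 also: 0% = vehicle and 100% = reference compound; higher means more displacement of ethidium bromide from the DNA hairpin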
# DNA FID DR – compounds displacing fluorescent intercalator from DNA, dose response, counter-screen for HCV NS3 helicase inhibitor project, biochemical, fluorescence; shares compounds with HCV NS3 hel inh; fluorescent intercalator displacement from DNA; IC50, µM; 120 tested, under 10 active; AID 2172, 2009; call rule not given here
# * hit, by the source's call; ? = inconclusive; nt = not tested or not shown.
SMILES,core dimer inh,ZTA counter,EBNA-1 inhibitor,HCV NS3 hel inh,UBC9 SUMO inh,NS3 helicase cf,FID counter trip,others
CC(C)c1ccc(OCC(=O)N(Cc2ccco2)C2CCS(=O)(=O)C2)cc1 (stereo not drawn),-6.5,-5.4,-16.9,48.4*,-3.4,-14.6,-29.3,
COc1ccc(/C(O)=C2/C(=O)C(=O)N(c3ccccn3)C2c2cccc(Cl)c2)cc1 (stereo not drawn),13.8,-1.2,8.3,44.5*,18.1,44.0*,-30.4,
O=C(CN1C(=O)NC2(CCCC2)C1=O)NNC(=O)c1ccc(Br)cc1,1.5,-3.8,-16.6,nt,nt,nt,nt,
COc1cc(OC)c2c(O)c3c(c(-c4c5c(c(O)c6c(OC)cc(OC)cc46)CO[C@@H](C)[C@H]5O)c2c1)[C@H](O)[C@H](C)OC3,53.6*,-2.2,17.7,36.4*,nt,69.3*,-20.0,
Cc1ccc(-c2csc(/C(C#N)=C(\O)CN3CCN(C(=O)c4ccco4)CC3)n2)cc1,5.6,4.6,2.2,36.8*,-5.1,41.7*,-13.8,
O=S(=O)(c1ccc(NC(=S)NN=C2CCCCC2)cc1)N1CCOCC1,4.7,-4.3,6.8,3.3,-17.7,nt,nt,
O=C1OC(/C=C/c2ccc(Cl)cc2)=NC/1=C/c1ccco1,20.5,11.6,-3.2,40.8*,30.1,-1.9,2.6,
Cc1occc1C(=O)NNC(=S)NC(=O)COc1ccc(Cl)cc1Cl,-4.5,17.2,7.7,71.9*,9.6,57.9*,-5.7,DNA FID DR=>79.4
Cc1cc(C)n(C(C)CC(=O)Nc2ccc3c(c2)OCCO3)n1 (stereo not drawn),-7.7,-11.4,-18.5,12.1,-5.0,nt,nt,
C#CCOCCOCCOCCNc1nc(N2CCN(C(=O)CCCCCCCCCCNC(=O)Cn3cc(C[C@@H](C)O)nn3)CC2)nc(N2CCN(C(=O)CCCCCCCCCCNC(=O)[C@H](CCCCN)n3cc(CCCC(=O)O)nn3)CC2)n1,-7.2,-2.1,3.3,nt,nt,nt,nt,
CCCn1c(C)cc(/C=C(\C#N)C(=O)OCC(=O)Nc2cccc(S(N)(=O)=O)c2)c1C,nt,16.1,nt,nt,nt,nt,nt,
COC(c1ccc(Cl)cc1)(c1ccc(Cl)cc1)C(Oc1nc(C)cc(C)n1)C(=O)O (stereo not drawn),10.6,-3.6,12.0,36.9*,2.6,36.2*,-4.2,
CCCN(C(=O)CSCC(=O)Nc1ccc(OC)cc1)c1c(N)n(Cc2ccccc2)c(=O)[nH]c1=O,-1.5,-14.9,-1.0,nt,nt,nt,nt,
COc1cccc(OCCOc2ccc(/C=C3/SC(=S)NC3=O)cc2)c1,39.8,18.4,0.7,48.0*,34.9,54.4*,12.7,
O=C(Nc1nc2c(Cl)c(Cl)ccc2s1)C1CC1,-6.3,-1.9,-2.9,41.5*,9.9,2.2,-11.8,
CN1CCN(CC(=O)N(C)c2nc(-c3ccccc3)cs2)CC1,-11.5,-4.6,-0.9,49.3*,20.6,-2.0,21.8,
Cn1c(C(=O)NN)cc2cc(OCc3ccccc3)ccc21,-0.2,-1.1,-3.7,nt,nt,nt,nt,
Oc1ccc(-c2csc(Nc3cccc4ccccc34)n2)cc1O,-11.4,-28.9,2.1,42.2*,33.6,-20.6,12.0,
O=C(O)C1CCN(c2nc(-c3ccccc3)c3cc(Br)ccc3n2)CC1,5.1,5.2,-6.3,48.2*,7.8,68.5*,-11.5,
COc1ccc(C(=O)CC(=O)C(=O)Nc2ccc(Cl)cc2)cc1,0.5,4.8,-9.3,42.5*,-4.2,-1.7,15.0,
CCCOc1ccc(/C(O)=C2/C(=O)C(=O)N(c3ccccn3)C2c2ccc(OC)cc2)cc1C (stereo not drawn),21.8,-7.1,19.3,68.6*,32.1,90.6*,-43.9,DNA FID DR=>79.4
CCN(CC(=O)Nc1c(F)cccc1F)C(=O)c1ccc(COc2ccccc2)o1,-2.3,8.4,-1.3,nt,nt,nt,nt,
CSc1sccc1/C=N/O,-4.0,13.7,2.7,6.2,6.6,nt,nt,
COc1ccc(CNC(=O)c2ccc3c(=O)n(CCCN4CCCC4=O)c(=S)[nH]c3c2)cc1,0.3,-11.4,-0.3,15.3,19.0,nt,nt,
COc1ccccc1N1CCN(/N=C/c2ccc(O)c(O)c2)CC1,-4.1,7.6,-11.2,37.1*,5.0,-1.4,-7.4,
SMILES,core dimer inh,ZTA counter,EBNA-1 inhibitor,HCV NS3 hel inh,UBC9 SUMO inh,NS3 helicase cf,FID counter trip,others
Cc1cc(Cl)ccc1OCC(=O)OCC(=O)N(CC(C)C)c1c(N)n(Cc2ccccc2)c(=O)[nH]c1=O,-4.8,1.9,6.8,nt,nt,nt,nt,
COc1cccc(-c2nc(-c3ccccc3)c(-c3ccccc3)[nH]2)c1OCC(=O)O,nt,nt,nt,45.6*,15.0,64.4*,-11.6,
CCOc1cc(C2C3=C(CC(C)(C)CC3=O)OC3=C2C(=O)CC(C)(C)C3)cc([N+](=O)[O-])c1O,-4.2,-6.3,-6.5,18.5,1.1,nt,nt,
Cc1sc(NC(=O)CSc2nnc(-c3ccccc3)o2)c(C#N)c1C,10.7,-2.6,18.6,37.6*,-9.1,-1.8,-21.7,
Cc1[nH]c(=O)c(C#N)c(C)c1CCC(=O)NCc1cccc(C(F)(F)F)c1,-10.6,6.0,-6.0,8.0,-0.1,nt,nt,
CCCCn1c(NS(=O)(=O)c2ccc(C)cc2)c(S(=O)(=O)c2ccccc2)c2nc3ccccc3nc21,9.8,11.7,0.1,37.8*,100.5*,71.7*,-3.1,DNA FID DR=>79.4
O=C(CNC(=O)c1ccccc1)N/N=C/C=C/c1ccccc1,2.6,2.5,4.6,5.0,0.9,nt,nt,
Cc1cccc(NC(=S)Nc2ccc(N3CCOCC3)cc2)c1C,-5.6,-1.1,-3.8,40.2*,-4.1,-13.9,-1.6,
NC(=S)N/N=C\c1c(OCc2ccccc2Cl)ccc2ccccc12,5.1,5.3,-19.1,36.3*,-6.7,12.4,-21.0,
CC1CCN(C(=S)c2ccc(N(C)C)cc2)CC1,-1.8,5.0,-3.6,-5.0,9.9,nt,nt,
COc1ccc(S(=O)(=O)N2CCN(Cc3ccccc3)CC2)cc1OC,nt,nt,nt,97.1*,8.9,-12.5,-8.3,
Cc1ccc(-c2cc(-c3ccco3)c(C#N)c(=O)[nH]2)cc1,14.5,5.0,-10.2,42.0*,61.5*,26.5,-0.9,
O=C(O)c1cc(N2N=C(C(F)(F)F)/C(=C/C=C/c3ccco3)C2=O)ccc1Cl,nt,nt,nt,60.8*,?,80.0*,70.8*,
COc1nc(C)ccc1-c1noc(-c2ccco2)n1,0.7,0.4,4.1,6.2,2.0,nt,nt,
COc1ccc(Cl)cc1NS(=O)(=O)c1cccc(C(=O)NCC2(N(C)C)CCCCC2)c1,nt,nt,nt,-23.0,10.0,nt,nt,
CC(=O)OCC1=C(C(=O)O)N2C(=O)C(NC(=O)Cn3nc(C(F)F)c(Cl)c3C)C2SC1 (stereo not drawn),2.0,7.6,-6.6,40.3*,-0.2,17.7,-9.2,
CCOc1ccc(/C=C/C(=O)Nc2ccccc2C(F)(F)F)cc1,2.1,5.1,0.4,-3.4,20.0,nt,nt,
Cc1cccc(CNCc2ccccc2)c1,-5.0,8.2,2.7,38.5*,-1.6,-9.8,8.9,
COc1ccc(/C=C/C(=O)NCC(=O)N=Nc2c(O)[nH]c3ccc([N+](=O)[O-])cc23)cc1,6.8,3.3,-2.1,19.4,43.5,nt,nt,
